Experiment [1] concerns Human immunodeficiency virus 1. Briefly: Antiviral activity against HIV1 3B in MT2 cells by MTT assay. The class given is functional, organism-based. In short, it runs like this:
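HIV-1 IIIB infection of MT-2 human T cells, with MTT colorimetric read-out of cell protection.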
Background: Tetrazolium assays rely on reduction of a dye to a coloured formazan, in cell work by metabolically active cells.

Experiment [2] has as its system MT2. Description: Cytotoxicity against human MT2 cells by MTT assay. The class given is functional.
Setting [3] is: Human immunodeficiency virus 1, 3B, MT2, read-out: EC50.

The source of these data is ChEMBL document CHEMBL1149430, “Optimization of diarylamines as non-nucleoside inhibitors of HIV-1 reverse transcriptase” (Bioorg Med Chem Lett, 2006).

Bounds are passed on as bounds.

In the case of `Clc1ccc(Nc2nccs2)cc1OCC1=CCCC1`, the EC50 in experiment [1] (setting [3]) came out at 5 µM. This molecule also yielded a CC50 in experiment [2] of 15 µM.

Regarding `COCc1ccnc(Nc2ccc(Cl)c(OCC=C(C)C)c2)n1`, the EC50 entry in experiment [1] (mt2) is on record as “Not Active”. This molecule also returned a CC50 in experiment [2] above 25 µM.

Consider `N#Cc1ccc(Nc2nccs2)cc1OCc1ccsc1`, for which the EC50 entry in experiment [1] (mt2) is recorded as “Not Active”. In experiment [2], this molecule yielded a CC50 of 1.1 µM.

`N#Cc1ccc(Nc2nccs2)cc1OCc1nccs1`: the EC50 in experiment [1] (setting [3]) worked out at 4.5 µM. This molecule yielded a CC50 in experiment [2] of 20 µM.

Regarding `COc1cc(OC)nc(Nc2ccc(Cl)c(OCC=C(C)C)c2)n1`, it took 28 µM to reach half-maximal cytotoxicity in experiment [2] (CC50).

In the case of `N#Cc1ccc(Nc2nccs2)cc1OCc1ccoc1`, the EC50 entry in experiment [1] (mt2) is recorded as “Not Active”. In experiment [2], this molecule displayed a 50% cytotoxic concentration (CC50) of 4 µM.

As to `CC(C)=CCOc1cc(Nc2ncccn2)ccc1Cl`, it took 2.5 µM to reach half-maximal cytotoxicity in experiment [2] (CC50).

As to `CC(C)=CCOc1cc(Nc2nccs2)ccc1C(=O)O`, in experiment [1] (mt2), the EC50 result was “Not Active”. Besides, the midpoint of cytotoxicity in experiment [2], the CC50, lay at 17 µM.

`Clc1ccc(Nc2nccs2)cc1OCc1ccccc1`: in experiment [1] (setting [3]), the EC50 stood at 6 µM. In experiment [2], this molecule showed a CC50 of 17 µM.

In the case of `CC(C)=CCOc1cc(Nc2nccc(CO)n2)ccc1Cl`, the EC50 result in experiment [1] (mt2) is “Not Active”. The molecule also displayed a CC50 in experiment [2] of 0.22 µM.

`CC(C)=CCOc1cc(Nc2nccs2)ccc1C#N` registered a CC50 in experiment [2] of 0.75 µM.

Regarding `N#Cc1ccc(Nc2nccs2)cc1OCC1=CCCC1`, the EC50 result in experiment [1] (mt2) was “Not Active”. This molecule yielded a half-maximal cytotoxic concentration (CC50) in experiment [2] of 1.7 µM.

With `Clc1ccc(Nc2nccs2)cc1OCc1nccs1`, the EC50 result in experiment [1] (mt2) was “Not Active”. For the same molecule, in experiment [2], the CC50 is 20 µM.

As for `N#Cc1ccc(Nc2nccs2)cc1OCc1ccco1`, the EC50 in experiment [1] (setting [3]) turned out to be 1.2 µM. The same molecule came in with a CC50 in experiment [2] of 18 µM.

As for `Clc1ccc(Nc2nccs2)cc1OCc1ccoc1`, the EC50 in experiment [1] (setting [3]) came out at 7 µM. Moreover, the CC50 in experiment [2] is 26 µM.

For `CC1=C(COc2cc(Nc3nccs3)ccc2Cl)CCC1`, the EC50 result in experiment [1] (mt2) was “Not Active”. Besides, in experiment [2], the midpoint of cytotoxicity, the CC50, lay at 11 µM.

In turn, `CSc1ccnc(Nc2ccc(Cl)c(OCC=C(C)C)c2)n1` yielded a 50% cytotoxic concentration (CC50) in experiment [2] of 2.8 µM.

For the molecule `COc1ccnc(Nc2ccc(C)c(OCC=C(C)C)c2)n1`, the EC50 in experiment [1] (setting [3]) was found to be 0.32 µM. In experiment [2], half-maximal cytotoxicity (CC50) was put at 41 µM.

Regarding `CC/C(C)=C\COc1cc(Nc2nccs2)ccc1Cl`, the EC50 in experiment [1] (setting [3]) came to 1 µM. Also, the CC50 in experiment [2] amounted to 18 µM.

`COc1ccc(Nc2nc(CO)cs2)cc1OCC=C(C)C`: the EC50 in experiment [1] (setting [3]) is 9 µM. In experiment [2], this molecule yielded a cytotoxic concentration (CC50) of 80 µM.

Turning to `COc1cc(N)nc(Nc2ccc(Cl)c(OCC=C(C)C)c2)n1`, the CC50 in experiment [2] turned out to be 19 µM.

For `Clc1ccc(Nc2nccs2)cc1OCc1ccsc1`, the EC50 in experiment [1] (setting [3]) came to 5.5 µM. The same molecule returned a CC50 in experiment [2] of 38 µM.

For `Clc1ccc(Nc2nccs2)cc1OCc1cccs1`, the EC50 in experiment [1] (setting [3]) was determined as 10 µM. Also, the CC50 in experiment [2] turned out to be 38 µM.

Consider `CC(C)=CCOc1cc(Nc2ncc(Br)c(N)n2)ccc1Cl`, for which the EC50 in experiment [1] (setting [3]) is 0.7 µM. Further, the CC50 in experiment [2] stood at 12 µM.

Regarding `N#Cc1ccc(Nc2nccs2)cc1OCc1cccs1`, the EC50 result in experiment [1] (mt2) is listed as “Not Active”. Moreover, in experiment [2], it took 4.1 µM to reach half-maximal cytotoxicity (CC50).

Turning to `Clc1ccc(Nc2nccs2)cc1OCC1CCCCC1`, the EC50 entry in experiment [1] (mt2) is “Not Active”. The same molecule showed a CC50 in experiment [2] of 15 µM.

For the molecule `CC(C)=CCOc1cc(Nc2nc(C)cc(N)n2)ccc1Cl`, in experiment [1] (mt2), the EC50 result is listed as “Not Active”. In experiment [2], this molecule came in with a CC50 below 0.004 µM.

For the molecule `CC(C)=CCOc1cc(Nc2nc(N)cc(Cl)n2)ccc1Cl`, the EC50 result in experiment [1] (mt2) was “Not Active”. For the same molecule, the CC50 in experiment [2] turned out to be 0.014 µM.

`Clc1ccc(Nc2nccs2)cc1OCc1ccco1`: the EC50 in experiment [1] (setting [3]) was determined as 4 µM. Half-maximal cytotoxicity in experiment [2] (CC50) was put at 18 µM.

For orientation: EC50 means the concentration that produces a half-maximal response. What is called CC50 is the concentration giving 50% cytotoxicity.
